The target in experiment [1] is T1, Transient receptor potential cation channel subfamily A member 1 (Rattus norvegicus, UniProt Q6RI86). The experiment in a line: Agonist activity at rat TRPA1 receptor expressed in HEK293 cells assessed as increase in intracellular Ca2+ concentration by spectrofluorimetric analysis. It counts as cell-based. The method in brief:
(§1)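 HEK293 cells stably transfected with human TRPV1 or rat TRPA1 cDNA (pcDNA3, G-418 selection) were loaded 1 h at room temperature with Fluo-4-AM, washed and suspended in Tyrode's buffer pH 7.4. [Ca²⁺]i was read by stirred-cuvette spectrofluorimetry before and after adding test compound at various concentrations. Signal from untransfected cells was subtracted. Efficacy was taken as percent of ionomycin (4 µM) for TRPV1 and percent of allyl isothiocyanate (100 µM) for TRPA1; EC50 was also derived.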

The target of experiment [2] is T1, Transient receptor potential cation channel subfamily A member 1. As to the kind of experiment: Antagonist activity at rat TRPA1 receptor expressed in HEK293 cells assessed as inhibition of allyl isothiocyanate-induced intracellular Ca2+ elevation incubated for 5 mins prior to allyl isothiocyanate-stimulation by spectrofluorimetric analysis. It counts as cell-based. The method in brief:
(§2)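 Fluo-4-loaded HEK293 cells stably expressing human TRPV1 or rat TRPA1, in Tyrode's buffer pH 7.4, received test compound in the cuvette 5 min before agonist: capsaicin 0.1 µM for TRPV1, AITC 100 µM for TRPA1. The [Ca²⁺]i rise with agonist alone was set to 100%. IC50 came from a variable-slope sigmoidal fit. Untransfected-cell signal was subtracted.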

For experiment [3], the target named is T2, Transient receptor potential cation channel subfamily V member 1 (Homo sapiens, UniProt Q8NER1). As to the kind of experiment: Antagonist activity at human TRPV1 receptor expressed in HEK293 cells assessed as inhibition of capsaicin-induced intracellular Ca2+ elevation incubated for 5 mins prior to capsaicin-stimulation by spectrofluorimetric analysis. It counts as cell-based. The essentials: as §2

Experiment [4] has as its target T3, Monoglyceride lipase (Homo sapiens, UniProt Q99685).
T3 sequence (Q99685 whole entry): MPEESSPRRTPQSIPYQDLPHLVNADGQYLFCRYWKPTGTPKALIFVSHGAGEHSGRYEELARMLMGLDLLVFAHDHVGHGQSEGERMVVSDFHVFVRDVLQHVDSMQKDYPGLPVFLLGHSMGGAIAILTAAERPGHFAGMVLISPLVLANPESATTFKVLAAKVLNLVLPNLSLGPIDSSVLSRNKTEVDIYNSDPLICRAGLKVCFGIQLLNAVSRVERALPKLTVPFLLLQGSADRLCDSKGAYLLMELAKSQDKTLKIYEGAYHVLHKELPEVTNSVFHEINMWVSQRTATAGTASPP
As to the kind of experiment: Inhibition of MAGL (unknown origin) expressed in African green monkey COS7 cell cytosolic fraction assessed as [3H]2-AG hydrolysis to [3H]arachidonic acid after 20 mins by beta counting analysis. Also noted: species or system COS-7.

Experiment [5] deals with Transient receptor potential cation channel subfamily A member 1 (Rattus norvegicus) (UniProt Q6RI86). The experiment in a line: Agonist activity at rat TRPA1 receptor expressed in HEK293 cells assessed as increase in intracellular Ca2+ concentration by spectrofluorimetric analysis relative to allyl isothiocyanate. It counts as cell-based. The essentials: as §1
In experiment [6] the target is T4, Fatty-acid amide hydrolase 1 (Rattus norvegicus, UniProt P97612).
T4 sequence (P97612 whole entry): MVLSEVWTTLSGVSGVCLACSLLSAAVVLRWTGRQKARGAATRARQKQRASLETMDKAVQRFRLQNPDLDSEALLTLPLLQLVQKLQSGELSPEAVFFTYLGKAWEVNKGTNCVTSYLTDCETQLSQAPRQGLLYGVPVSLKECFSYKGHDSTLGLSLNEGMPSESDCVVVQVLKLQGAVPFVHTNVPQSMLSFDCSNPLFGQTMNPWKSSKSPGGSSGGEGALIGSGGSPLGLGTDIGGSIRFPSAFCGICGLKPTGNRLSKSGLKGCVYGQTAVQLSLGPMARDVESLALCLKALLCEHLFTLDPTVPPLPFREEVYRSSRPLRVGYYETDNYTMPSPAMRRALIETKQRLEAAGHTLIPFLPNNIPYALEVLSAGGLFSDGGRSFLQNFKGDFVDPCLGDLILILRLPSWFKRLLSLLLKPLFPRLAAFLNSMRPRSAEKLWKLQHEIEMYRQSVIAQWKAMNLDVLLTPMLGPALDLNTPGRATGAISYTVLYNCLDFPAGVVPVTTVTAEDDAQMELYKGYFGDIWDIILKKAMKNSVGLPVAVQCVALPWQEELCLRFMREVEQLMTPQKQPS
The experiment in a line: Inhibition of FAAH in rat brain membranes assessed as [14C]AEA hydrolysis to [14C]Ethanolamine after 30 mins by scintillation counting analysis. It counts as cell membranes. The essentials: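 Rat brain membranes were incubated with [¹⁴C]AEA in 50 mM Tris-HCl pH 9 for 30 min at 37 °C. Released [¹⁴C]ethanolamine in the aqueous phase was counted by scintillation after CHCl₃/CH₃OH 2/1 extraction. IC50 was the concentration giving 50% inhibition.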

In experiment [7] the target is T2, Transient receptor potential cation channel subfamily V member 1. As to the kind of experiment: Agonist activity at human TRPV1 receptor expressed in HEK293 cells assessed as increase in intracellular Ca2+ concentration by spectrofluorimetric analysis relative to ionomycin. It counts as cell-based. The method in brief: as §1

T1 sequence (Q6RI86 whole entry): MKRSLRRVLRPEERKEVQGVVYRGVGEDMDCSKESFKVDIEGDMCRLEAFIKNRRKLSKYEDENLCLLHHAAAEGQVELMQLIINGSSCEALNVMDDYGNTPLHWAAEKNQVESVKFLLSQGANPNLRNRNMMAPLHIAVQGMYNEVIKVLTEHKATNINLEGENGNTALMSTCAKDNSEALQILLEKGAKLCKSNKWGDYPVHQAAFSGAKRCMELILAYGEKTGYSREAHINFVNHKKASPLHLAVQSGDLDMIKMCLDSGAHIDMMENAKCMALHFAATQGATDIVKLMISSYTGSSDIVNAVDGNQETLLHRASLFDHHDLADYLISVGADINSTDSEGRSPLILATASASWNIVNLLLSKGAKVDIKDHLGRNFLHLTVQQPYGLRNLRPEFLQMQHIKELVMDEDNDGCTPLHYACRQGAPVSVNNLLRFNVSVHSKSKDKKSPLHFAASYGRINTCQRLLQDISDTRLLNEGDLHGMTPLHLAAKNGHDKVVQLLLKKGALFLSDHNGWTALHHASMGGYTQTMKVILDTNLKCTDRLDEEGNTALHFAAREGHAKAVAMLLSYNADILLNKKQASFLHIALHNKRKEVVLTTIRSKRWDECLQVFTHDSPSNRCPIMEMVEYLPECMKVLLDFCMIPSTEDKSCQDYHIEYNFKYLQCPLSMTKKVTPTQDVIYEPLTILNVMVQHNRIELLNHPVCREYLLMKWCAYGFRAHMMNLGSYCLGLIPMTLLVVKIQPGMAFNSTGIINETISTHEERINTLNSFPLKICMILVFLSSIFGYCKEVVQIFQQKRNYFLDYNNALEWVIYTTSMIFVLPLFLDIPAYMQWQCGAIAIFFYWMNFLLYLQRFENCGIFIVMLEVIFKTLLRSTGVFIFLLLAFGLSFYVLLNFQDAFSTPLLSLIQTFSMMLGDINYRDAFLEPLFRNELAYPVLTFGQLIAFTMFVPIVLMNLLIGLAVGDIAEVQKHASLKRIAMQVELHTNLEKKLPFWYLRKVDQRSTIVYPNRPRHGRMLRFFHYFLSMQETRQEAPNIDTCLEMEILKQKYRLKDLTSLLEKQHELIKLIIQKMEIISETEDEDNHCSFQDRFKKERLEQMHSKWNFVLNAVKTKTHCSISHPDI
Chain of Transient receptor potential cation channel subfamily A member 1 (Rattus norvegicus) (Q6RI86 whole entry): as above
T2 sequence (Q8NER1 whole entry): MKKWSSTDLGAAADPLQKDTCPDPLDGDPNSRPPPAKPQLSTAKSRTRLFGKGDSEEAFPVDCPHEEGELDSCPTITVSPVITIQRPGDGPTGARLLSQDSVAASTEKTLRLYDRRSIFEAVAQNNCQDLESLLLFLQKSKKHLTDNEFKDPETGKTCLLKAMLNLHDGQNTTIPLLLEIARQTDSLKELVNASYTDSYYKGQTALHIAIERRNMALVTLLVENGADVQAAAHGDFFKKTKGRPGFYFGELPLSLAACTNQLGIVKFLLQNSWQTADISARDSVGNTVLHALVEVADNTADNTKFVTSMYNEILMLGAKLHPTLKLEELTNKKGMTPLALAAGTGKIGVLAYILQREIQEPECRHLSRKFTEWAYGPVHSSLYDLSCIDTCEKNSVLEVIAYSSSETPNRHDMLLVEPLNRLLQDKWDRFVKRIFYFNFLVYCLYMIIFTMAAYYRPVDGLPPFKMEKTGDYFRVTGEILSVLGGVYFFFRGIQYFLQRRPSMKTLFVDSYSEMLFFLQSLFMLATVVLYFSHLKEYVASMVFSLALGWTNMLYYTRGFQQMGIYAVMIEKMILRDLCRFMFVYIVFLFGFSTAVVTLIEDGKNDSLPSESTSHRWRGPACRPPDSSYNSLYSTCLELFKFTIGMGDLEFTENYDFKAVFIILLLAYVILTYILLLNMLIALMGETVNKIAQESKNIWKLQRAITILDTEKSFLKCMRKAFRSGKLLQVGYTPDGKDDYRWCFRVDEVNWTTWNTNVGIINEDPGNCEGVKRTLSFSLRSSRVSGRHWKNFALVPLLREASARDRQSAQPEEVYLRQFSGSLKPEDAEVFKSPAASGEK

In the case of `Cc1ccccc1-c1ccc(Cc2nnnn2C(=O)N(C)C)cc1`, the concentration for a half-maximal effect (EC50) in experiment [1] was 48.7 µM. In addition, the half-inhibitory concentration (IC50) is 45.2 µM in experiment [2], above 100 µM in experiment [3], above 1 µM in experiment [4] and 0.0355 µM in experiment [6]. Further, the Efficacy in experiment [5] is 349%; in experiment [7], below 10%.

For `Cc1cccc(-c2ccc(Cc3nnn(C(=O)N(C)C)n3)cc2)c1`, the half-maximal effective concentration (EC50) in experiment [1] is 15 µM. Also, the concentration for half-maximal inhibition (IC50) in experiment [2] amounted to 17.8 µM; in experiment [3] it was 78.9 µM; in experiment [6] it was 0.0485 µM. Besides, the Efficacy was 187% in experiment [5] and below 10% in experiment [7].

As to `CC(=O)c1cccc(-c2ccc(Cc3nnnn3C(=O)N(C)C)cc2)c1`, the IC50 was above 100 µM in experiment [2], above 100 µM in experiment [3], above 1 µM in experiment [4] and 0.0147 µM in experiment [6]. The Efficacy in experiment [5] and in experiment [7] was below 10% each time.

Turning to `CC(=O)c1cccc(-c2ccc(Cc3nnn(C(=O)N(C)C)n3)cc2)c1`, the IC50 in experiment [2] is 97.2 µM; in experiment [3], above 100 µM; in experiment [6], 0.0342 µM. Besides, the Efficacy in experiment [5] and in experiment [7] was below 10% throughout.

Consider `CN(C)C(=O)n1nnc(Cc2ccc(-c3ccc(CO)cc3)cc2)n1`, for which the half-maximal effective concentration (EC50) in experiment [1] turned out to be 24.4 µM. The concentration for half-maximal inhibition (IC50) was 70.6 µM in experiment [2], above 100 µM in experiment [3] and 0.0075 µM in experiment [6]. The results for the Efficacy in experiment [5] and in experiment [7] were 67.3% and below 10%, respectively.

For `CN(C)C(=O)n1nnnc1Cc1ccc(-c2ccccc2)cc1`, in experiment [1], the EC50 amounted to 26.9 µM. Moreover, the IC50 was 49.4 µM in experiment [2] and above 100 µM in experiment [3]. Besides, the Efficacy in experiment [5] was 101%; in experiment [7], below 10%.

In the case of `CN(C)C(=O)n1nnc(Cc2ccc(-c3ccc(O)cc3)cc2)n1`, the EC50 in experiment [1] came out at 14.6 µM. Also, the IC50 in experiment [2] was 30.2 µM; in experiment [3], above 100 µM; in experiment [6], 0.0054 µM. In addition, the Efficacy in experiment [5] is 109%; in experiment [7], below 10%.

For `CN(C)C(=O)n1nnc(Cc2ccc(-c3ccccc3O)cc2)n1`, the EC50 in experiment [1] is 53.3 µM. Also, the figures for the IC50 in experiment [2], in experiment [3] and in experiment [6] were 28 µM, above 100 µM and 0.0402 µM, respectively. The Efficacy in experiment [5] is 445%; in experiment [7] it was below 10%.

Take `CN(C)C(=O)n1nnc(Cc2ccc(-c3cccc(C(N)=O)c3)cc2)n1`: the IC50 in experiment [2] is 83.1 µM; in experiment [3], 91.8 µM; in experiment [6], 0.0071 µM. Besides, the Efficacy in experiment [5] and in experiment [7] was below 10% each time.

Consider `Cc1ccccc1-c1ccc(Cc2nnn(C(=O)N(C)C)n2)cc1`, for which the EC50 in experiment [1] was 15.9 µM. Besides, the IC50 was 18.9 µM in experiment [2], above 100 µM in experiment [3] and 0.0517 µM in experiment [6]. Also, the Efficacy in experiment [5] is 202%; in experiment [7], below 10%.

`CN(C)C(=O)n1nnnc1Cc1ccc(-c2cccc(CO)c2)cc1`: the IC50 in experiment [2] is above 100 µM; in experiment [3], above 100 µM; in experiment [6], 0.0106 µM. The Efficacy in experiment [5] and in experiment [7] was below 10% each time.

Consider `COC(=O)c1cccc(-c2ccc(Cc3nnn(C(=O)N(C)C)n3)cc2)c1`, for which the IC50 in experiment [2] was 91.2 µM; in experiment [3] it was above 100 µM; in experiment [6], 0.0123 µM. The Efficacy in experiment [5] and in experiment [7] was below 10% in each case.

Consider `CN(C)C(=O)n1nnc(Cc2ccc(-c3cccc(CO)c3)cc2)n1`, for which the values for the half-maximal inhibitory concentration (IC50) in experiment [2], in experiment [3] and in experiment [6] were above 100 µM, above 100 µM and 0.0107 µM, respectively. In addition, the Efficacy in experiment [5] and in experiment [7] was below 10% throughout.

For the compound `COC(=O)c1cccc(-c2ccc(Cc3nnnn3C(=O)N(C)C)cc2)c1`, the IC50 in experiment [2] was 99.8 µM; in experiment [3] it was above 100 µM; in experiment [4], above 1 µM; in experiment [6], 0.0121 µM. In addition, the Efficacy in experiment [5] and in experiment [7] was below 10% in each case.

(Values after ChEMBL document CHEMBL2375292, “Biaryl tetrazolyl ureas as inhibitors of endocannabinoid metabolism: modulation at the N-portion and distal phenyl ring” (Eur J Med Chem, 2013).)
